# RAM network inh = blocks the yeast RAM network; S. cerevisiae dse1pr::URA3 reporter, 5-FOA growth OD615, 2 d; analog-sensitive cbk1-as2 kinase mutant strain; inhibition, % at 50 µM; actives 1.8% (n = 190,000);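 active = inhibition above a set limit, 3 SD over mean compound inhibition, cut at about 8.4% in these data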;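 note: 0% = DMSO-only wells with no growth and 100% = 10 µM 1-NA-PP1 full growth; inhibition rescues growth on 5-FOA so higher OD means more RAM inhibition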
# Yeast life ext = extends the lifespan of yeast; S. cerevisiae growth with nicotinamide, OD615; deaD strain in restrictive glucose medium; inhibition of the nicotinamide effect, % at 10 µM; actives 0.68% (n = 130,000); AID 775;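 active = inhibition above a set limit, placed 3 SD over the median of all compounds, cut at about 26% in these data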;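 note: 0% = nicotinamide-treated wells and 100% = cells grown without nicotinamide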
#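 Measured by: optical density (absorbance) at 615 nm; System: modified budding yeast, DeaD strain; Medium: restrictive CSMM-D dextrose medium; Timing: 4 h preincubation then 48 h treatment at 30 °C.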
# Measles CPE = protection of cells from measles virus; Measles virus-infected cells, CPE protection, absorbance; actives 1.5% (n = 140,000); protection (pct of control), % at 4 µM; AID 841; in the data active = protection mostly above about 24%, no sharp cut-off; inactive = mostly below about 26%
# BB579 growth dn = yeast BB579 growth reduction in restrictive medium; S. cerevisiae BB579 growth, OD615, 48 h; inhibition, % at 10 µM; actives 0.51% (n = 140,000); AID 804;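 active = inhibition above a set limit, 3 SD over the mean compound inhibition, cut at about 44% in these data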
#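 test system = yeast BB579 (DeaD) | buffer or medium = restrictive CSMM-D medium | doses = single compound dose of 10 µM, 0.25% DMSO final | times = 4 h preincubation and 48 h exposure at 30 °C | technique = culture absorbance at 615 nm | benchmarks = amphotericin B 10 µg/mL, positive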
# RAM efflux-def = RAM network inhibitors in efflux-deficient yeast | shares compounds with RAM network inh | S. cerevisiae efflux-deficient reporter strain, 5-FOA growth OD615, 2 days | max inhibition, % | 1,200 tested, under 10 active | AID 1305; call rule not given here;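 note: plate controls were vehicle for no effect and reference inhibitor for full effect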
# * marks the source's active call; other numbers are inactive results; · = no result shown. In the library only some 3.6% were active in any assay of this set; here they are far more common.
SMILES,RAM network inh,Yeast life ext,Measles CPE,BB579 growth dn,RAM efflux-def
COc1cc(/C=N/OCC(=O)NC23CC4CC(CC(C4)C2)C3)ccc1OCc1ccccc1,12*,3,49*,-35,4
CCOC(=O)c1c(NC(=O)C(C)NCc2ccco2)sc2c1CCC(C)C2 (configuration not stated),-2,-17,7,-45,·
CCOC(=O)c1[nH]c(C)c(CN(C(C)=O)c2ccc(OCC)cc2)c1C,0,·,·,·,·
Cc1ccc(-c2csc(N(CC3CCCO3)C(=O)c3ccco3)n2)cc1 (configuration not stated),13*,-4,7,-49,3
O=C(Nc1ccccc1Cl)c1cccc(COc2cc(Cl)ccc2Cl)c1,12*,-3,6,-43,5
Cc1ccc(-c2cccc(OC(=O)c3ccccc3F)c2)cc1,15*,0,4,-29,3
CCOC(=O)c1cc(C(C)C)sc1NC(=O)COC(=O)CCS(=O)(=O)c1ccccc1,13*,3,3,-29,2
CCC(CC)COC(=O)C(C#N)c1nc2ccccc2nc1N1CCOCC1 (configuration not stated),16*,-2,3,-14,4
CC1=NN(Cc2ccccc2)C(=O)C1,4,5,5,-19,·
COc1ccc(NC(=O)c2cccs2)cc1,-1,·,27,-16,·
O=C(NCCN1C(=O)S/C(=C\c2ccccc2F)C1=O)C1CCCN1C(=O)c1cccs1 (configuration not stated),2,-7,19,-4,·
CC1CC(C)CN(c2ccc(C(=O)NCc3ccc4c(c3)OCO4)cc2[N+](=O)[O-])C1 (configuration not stated),5,16,4,-13,·
CCCCC1(Cc2cccc([N+](=O)[O-])c2)C(=O)N(c2ccccc2)N(c2ccccc2)C1=O,13*,9,2,-44,5
COc1ccccc1/C=C/C(=O)OCC(=O)Nc1ccccc1Sc1ccccc1,15*,-1,6,-31,3
Cc1ccc(NC(=O)CNC(=O)c2cccs2)cc1S(=O)(=O)Nc1ccc(Cl)cc1,12*,-1,5,-25,2
COc1ccc(CCNC(=O)COC(=O)COc2ccc(C#N)cc2)cc1,1,·,·,·,·
CCOc1ccc2nc(SCC(=O)Nc3cc4c(cc3C(C)=O)OCO4)[nH]c2c1,2,-4,12,-33,·
CCCCOCC1CN(c2ccccc2)C(=O)CS1 (configuration not stated),1,3,12,-30,·
CCOC(=O)C1=C(N)OC2=C(C(=O)CC(C)(C)C2)C1c1ccc(C)s1 (configuration not stated),17*,·,·,·,2
COc1ccc(Nc2nc(S(=O)(=O)c3ccc(C)cc3)c(Cl)s2)cc1,6,-1,7,-10,·
CCN(CC)c1ccc(NC(=O)c2ccc(=O)[nH]c2)cc1S(=O)(=O)Nc1ccccc1OC,1,·,·,·,·
CCN(CC)S(=O)(=O)c1cccc(-c2nnc(SCCOc3ccc(Cl)cc3)o2)c1,16*,2,6,-25,3
O=C(CCc1ccc(CCC(=O)c2cccs2)s1)c1cccs1,17*,-11,1,-30,4
[O-][n+]1c2c(nc3c1-c1ccccc1C3O)CCCC2 (configuration not stated),1,·,·,·,·
Cc1cc(=O)oc2cc(OC(=O)c3nn(C(C)C)c(=O)c4ccccc34)ccc12,6,0,3,-33,·
SMILES,RAM network inh,Yeast life ext,Measles CPE,BB579 growth dn,RAM efflux-def
CCCC(=Nc1ccccc1)C1=C(O)C(C(=O)OC)C(C)(C)CC1=O (configuration not stated),-1,65,9,-42,·
CCC(C)OC(=O)C1=C(C)NC2=C(C(=O)C(C(=O)OC)C(C)C2)C1c1ccc(N(C)C)cc1 (configuration not stated),2,-17,58*,-22,·
COc1cc(S(=O)(=O)N(Cc2cccnc2)Cc2ccco2)ccc1-n1cnnn1,1,-11,13,-51,·
CCOC(=O)c1sc(NC(=O)/C=C/c2cnn(CC)c2C)c(C(=O)OCC)c1C,12*,0,4,-18,3
COc1ccc(CNc2oc(-c3cccc4ccccc34)nc2C#N)cc1,15*,-6,68*,-31,3
CCOC(=O)C(C)Sc1nc2c(c(-c3cccs3)c1C#N)CCC2 (configuration not stated),12*,4,7,-28,4
Cc1ccc(C(=O)C(OC(=O)COc2ccccc2C)c2ccccc2)cc1 (configuration not stated),14*,-20,25,-16,4
C=CCOC(=O)C1=C(C)NC(C)=C(C(=O)OCC=C)C1/C=C/c1ccccc1,15*,6,27,-40,5
CC(NS(C)(=O)=O)C(c1cccs1)N1CCN(C)CC1 (configuration not stated),1,-7,17,-26,·
O=C(NCc1ccccn1)C(C(=O)c1cccc([N+](=O)[O-])c1)n1cc(Cl)ccc1=O (configuration not stated),2,·,·,·,·
O=C(CNS(=O)(=O)c1c(Cl)cccc1Cl)OCc1csc(-c2ccccc2)n1,13*,-2,2,-28,1
O=C(CN1CCCCCC1)Nc1ccc(F)c(F)c1,1,·,7,-32,·
CC1(C)CC(=O)C2=C(C1)c1c(ccc3ccccc13)NC2c1ccco1 (configuration not stated),16*,-9,6,-8,2
COc1ccc(CCCc2nnc(SCC(=O)N/N=C\c3ccc(O)c(OC)c3)o2)cc1C,2,-24,25,-28,·
COc1ccc(/C=C/C(=O)N2CCN(C)CC2)cc1S(=O)(=O)N1CCCCC1,0,·,·,·,·
COC(=O)c1c(NC(=S)Nc2ccc(C(=O)N3CCOCC3)cc2)sc2c1CCC2,7,·,·,·,·
CCCN(N=Nc1cccc([N+](=O)[O-])c1)c1cccc([N+](=O)[O-])c1,12*,-10,4,-43,3
Cc1ccc(C(=O)c2ccccc2C(=O)OCC(=O)NCCc2ccc(Cl)cc2Cl)cc1,15*,10,12,-73,3
Cc1ccc(S(N)(=O)=O)cc1NC(=O)/C=C/c1ccc2c(c1)OCO2,3,·,·,·,·
CCCCN1C(=O)C2(NNc3ccccc3O2)c2ccccc21 (configuration not stated),15*,-7,16,3,3
c1ccc(-c2nnc3sc(-c4ccncc4)nn23)cc1,0,-12,5,2,·
CCN1CCN(c2ccc(NC(=O)c3cccc(F)c3)cc2Cl)CC1,0,·,·,·,·
C#CCNC(=O)C1=C[C@H](c2ccc(C(F)(F)F)cc2)C[C@H](OCCCCO)O1,2,·,·,·,·
CCN(CC)c1ccc(/C=C(\C#N)C(N)=O)cc1,1,·,·,·,·
COc1cc(/C=C/C(=O)OCC(=O)Nc2ccccc2Sc2ccc(Cl)cc2)ccc1O,15*,-2,2,-39,4
CC(=O)Oc1cccc(N2C(=O)c3ccc(C(=O)Nc4c[nH]c(=O)[nH]c4=O)cc3C2=O)c1,12*,·,·,·,3
COc1ccc(-c2nc(-c3ccc(O)cc3O)cs2)cc1OC,12*,·,·,·,4
C=CCn1c(-c2cccn(Cc3ccc(Cl)cc3)c2=O)n[nH]c1=S,13*,5,6,-20,9
